The results in this text go back to ChEMBL document CHEMBL1800063, “Isolation and structural elucidation of proline-containing cyclopentapeptides from an endolichenic Xylaria sp” (2011).

Assay [1] relates to Candida albicans. The experiment in a line: Antifungal activity against Candida albicans SC5314 at 100 ug/mL after 16 hrs by broth microdilution method. Type of assay: functional, organism-based. The method, boiled down:
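Candida albicans SC5314 broth microdilution adapted from CLSI M-27A. Overnight culture suspended in RPMI 1640 at 1 × 10^4 cfu/mL. 2 μL of sample plus 80 μL of suspension per well, incubated at 35 °C for 16 h. Ketoconazole was the positive control. Growth was read as optical density against blank-control wells to give the MIC.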

For assay [2], the system named is Candida albicans. The experiment in a line: Antifungal activity against Candida albicans SC5314 at 100 ug/mL after 16 hrs by CLSI M-27A broth microdilution method in presence of 0.004 ug/mL ketoconazole relative to compound alone. Format: functional, organism-based. (Dilution methods test growth across graded concentrations, often in twofold steps.)
Assay [3] deals with Candida albicans. Kind of assay: Antifungal activity against Candida albicans SC5314 at 1 ug/mL after 16 hrs by broth microdilution method in presence of 0.004 ug/mL ketoconazole relative to compound alone. Type of assay: functional.
Assay [4] relates to Candida albicans. The experiment in a line: Antifungal activity against Candida albicans SC5314 at 6.25 ug/mL after 16 hrs by broth microdilution method in presence of 0.004 ug/mL ketoconazole relative to compound alone. Type of assay: functional.

Activity calls are given as the source filed them. The calls are words filed in the database; no cut-off is given here.

Turning to `CO[C@@H]1C=C2C3CC[C@H](C(C)/C=C/C(C)C(C)C)[C@@]3(C)CC[C@@H]2[C@@]2(C)CC[C@H](O)C[C@]12O` (some centres not stated), the outcome in the assay with Candida albicans [1] and in the assay on Candida albicans [2] was inactive. For the compound `CC(C)[C@@H](C)/C=C/[C@@H](C)[C@H]1CC[C@H]2C3=CC(=O)C4=CC(=O)CC[C@]4(C)[C@H]3CC[C@]12C`, the outcome with Candida albicans [1] and in the assay on Candida albicans [2] was inactive. Turning to `CC(C)[C@@H](C)/C=C/[C@@H](C)[C@H]1CC[C@@H]2[C@]1(C)CCC1[C@]23C=CC2(CC(O)CC[C@]12C)OO3` (some centres not stated), the outcome with Candida albicans [1] and with Candida albicans [2] was inactive. Consider `CC(C)[C@@H](C)/C=C/[C@@H](C)[C@H]1CC[C@H]2C3=C[C@@H](O)[C@@]4(O)C[C@@H](O)CC[C@]4(C)[C@H]3CC[C@]12C`, for which the outcome with Candida albicans [1] and in the assay with Candida albicans [2] was inactive.

For `CC(C)[C@@H](C)/C=C/[C@@H](C)[C@H]1CC[C@H]2C3=CC=C4C[C@@H](O)CC[C@]4(C)[C@H]3CC[C@]12C`, the outcome with Candida albicans [1] and in the assay with Candida albicans [2] was inactive. As for `CC(C)[C@@H]1OC(=O)[C@@H](Cc2ccccc2)N(C)C(=O)[C@H](C(C)C)OC(=O)[C@@H](Cc2ccccc2)N(C)C(=O)[C@H](C(C)C)OC(=O)[C@@H](Cc2ccccc2)N(C)C1=O` [BEAUVERICIN], the “fractional inhibitory concentration index (FICI)” value in the assay with Candida albicans [3] is less than 0.375. With `CC[C@@H](C)[C@H]1NC(=O)[C@H](C(C)C)NC(=O)[C@H](Cc2ccccc2)N(C)C(=O)[C@@H]2CCCN2C(=O)[C@H](CC(C)C)NC1=O`, the “fractional inhibitory concentration index (FICI)” value with Candida albicans [4] is reported as less than 0.3125. Also, the result in the assay with Candida albicans [1] was inactive. In the case of `C[C@]1(CCO)CC[C@H]2C(=CC[C@@H]3[C@]2(C)CCC[C@@]3(C)C(=O)O)C1`, the result in the assay with Candida albicans [1] and in the assay on Candida albicans [2] was inactive. As to `CC(C)C(C)/C=C/[C@@H](C)[C@H]1CCC2=C3C=CC4=CC(=O)CC[C@]4(C)[C@H]3CC[C@@]21C` (some centres not stated), the outcome in the assay on Candida albicans [1] and in the assay with Candida albicans [2] was inactive.
